Measurements: ChEMBL document CHEMBL1140587, “Investigation of the terminal P4 domain in a series of D-phenylglycinamide-based factor Xa inhibitors” (Bioorg Med Chem Lett, 2007)

Tests used:
[1] = molecular target: Coagulation factor X (Homo sapiens) (UniProt P00742); test: Binding affinity to human factor10a
[2] = tested on: Plasma; test: Anticoagulant activity in human plasma assessed as concentration required to double prothrombin time; type: functional
[3] = AUC(0 to 7 hrs) in rat plasma at 20 mg/kg, po; type: ADME, organism-based; set-up: time < 7 hr, dose 20 mg/kg, route oral
How it was run: (§1)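 Fasted Fisher rats (n = 3) got one 20 mpk oral gavage, suspended in acacia or CMC/Tween 80. Citrated blood was taken at set times and spun to plasma. Drug level was read as anti-Xa equivalents: plasma at 37 °C for 15 min, S-2222 substrate, human fXa 0.4 U/ml, 405 nm kinetic over 10 min. Values came from triplicate spiked-plasma standards by four-parameter logistic fit; AUC by area algorithm.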

[4] = Cmax in rat plasma at 20 mg/kg, po; type: ADME, organism-based; set-up: dose 20 mg/kg, route oral; how it was run: as §1

Sequence of Coagulation factor X (Homo sapiens) (P00742 41-179 limits assumed): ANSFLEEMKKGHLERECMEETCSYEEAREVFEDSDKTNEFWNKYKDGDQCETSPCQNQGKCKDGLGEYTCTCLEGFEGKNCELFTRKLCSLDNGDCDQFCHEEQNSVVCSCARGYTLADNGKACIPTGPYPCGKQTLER
Sequence of Coagulation factor X (Homo sapiens) (P00742 235-488 limits assumed): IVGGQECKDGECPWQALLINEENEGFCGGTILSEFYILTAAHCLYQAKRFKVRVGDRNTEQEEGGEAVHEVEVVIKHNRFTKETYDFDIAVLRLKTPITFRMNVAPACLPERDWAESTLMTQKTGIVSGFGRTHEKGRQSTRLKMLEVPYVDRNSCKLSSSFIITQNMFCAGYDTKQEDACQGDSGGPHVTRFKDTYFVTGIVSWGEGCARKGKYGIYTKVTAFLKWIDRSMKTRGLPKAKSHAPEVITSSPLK

SMILES	Kapp [1]	Activity [2] [µM]	AUC(0-t) at 7 h [3] [ng·h/mL]	Cmax [4] [µM]
O=C(N[C@@H](C(=O)N1CCC(CN2CCC(O)CC2)CC1)c1ccccc1)c1ccc2cc[nH]c2c1	10 10^6L/mol	–	–	–
O=C(N[C@@H](C(=O)N1CCC(CN2CCC[C@@H]2CO)CC1)c1ccccc1)c1ccc2cc[nH]c2c1	18 10^6L/mol	2.2	–	–
O=C(N[C@@H](C(=O)N1CCC(CN2CCCCC2)CC1)c1ccccc1)c1ccc2cc[nH]c2c1	48 10^6L/mol	1.2	23000	4.7
Cc1c[nH]c2cc(C(=O)N[C@@H](C(=O)N3CCC(CN4CCCCC4)CC3)c3ccccc3)ccc12	110 10^6L/mol	1.5	14000	2.4
CCN(CC)CC1CCN(C(=O)[C@H](NC(=O)c2ccc3cc[nH]c3c2)c2ccccc2)CC1	28 10^6L/mol	2.3	–	–
O=C(N[C@@H](C(=O)N1CCC(CN2CCCCC2)CC1)c1ccccc1)c1ccc2c(Cl)c[nH]c2c1	710 10^6L/mol	1.1	10000	1.7
O=C(N[C@@H](C(=O)N1CCC(CN2CCC(CO)CC2)CC1)c1ccccc1)c1ccc2cc[nH]c2c1	0.7 10^6L/mol	–	–	–
CN1CCN(CC2CCN(C(=O)[C@H](NC(=O)c3ccc4cc[nH]c4c3)c3ccccc3)CC2)CC1	1.5 10^6L/mol	–	–	–
O=C(N[C@@H](C(=O)N1CCC(CN2CCC(O)C2)CC1)c1ccccc1)c1ccc2cc[nH]c2c1 (stereo not given in full)	5 10^6L/mol	–	–	–
CC(C)NCC1CCN(C(=O)[C@H](NC(=O)c2ccc3cc[nH]c3c2)c2ccccc2)CC1	7.8 10^6L/mol	–	–	–
O=C(N[C@@H](C(=O)N1CCC(CN2CCNCC2)CC1)c1ccccc1)c1ccc2cc[nH]c2c1	3.9 10^6L/mol	–	–	–
CN1CCC(C2CCN(C(=O)[C@H](NC(=O)c3ccc4cc[nH]c4c3)c3ccccc3)CC2)CC1	450 10^6L/mol	1.5	19000	4
O=C(N[C@@H](C(=O)N1CCC(CN2CC[C@@H](O)C2)CC1)c1ccccc1)c1ccc2cc[nH]c2c1	4 10^6L/mol	–	–	–
O=C(N[C@@H](C(=O)N1CCC(CN2CCCC2)CC1)c1ccccc1)c1ccc2cc[nH]c2c1	24 10^6L/mol	2.2	–	–
O=C(N[C@@H](C(=O)N1CCC(CN2CCC[C@H]2CO)CC1)c1ccccc1)c1ccc2cc[nH]c2c1	9.7 10^6L/mol	–	–	–
